Assay results taken from ChEMBL document CHEMBL5058577, “EUbOPEN Chemogenomics Library 2 (Multiplex)” (2022).

Tested on: HEK-293T
Experiment: Multiplex assay against HEK293T
Assay type: toxicity, cell-based
Details: human
How it was run: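 Four dyes were applied at seeding to live cells: Hoechst33342, BioTracker Green Microtubule Cytoskeleton Dye, MitoTracker Red and Annexin V Alexa Fluor 680. Imaging after compound addition used a CQ1 microscope at 37°C and 5% CO2. CellPathfinder machine-learning gating then sorted cells into Hoechst high-intensity objects or normal cells, normal cells into healthy, pyknosed or fragmented nuclei, and pyknosed cells into mitotic or apoptotic, with tubulin, mitochondrial-mass and membrane-permeability phenotypes given as per cents of healthy-nucleus cells.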

[1] = 12 h, 1 µM, compound concentration 1 uM, replicate 1
[2] = 12 h, 1 µM, compound concentration 1 uM, replicate 2
[3] = 12 h, 10 µM, compound concentration 10 uM, replicate 1
[4] = 12 h, 10 µM, compound concentration 10 uM, replicate 2
[5] = 24 h, 1 µM, compound concentration 1 uM, replicate 1
[6] = 24 h, 1 µM, compound concentration 1 uM, replicate 2
[7] = 24 h, 10 µM, compound concentration 10 uM, replicate 1
[8] = 24 h, 10 µM, compound concentration 10 uM, replicate 2
[9] = 48 h, 1 µM, compound concentration 1 uM, replicate 1
[10] = 48 h, 1 µM, compound concentration 1 uM, replicate 2
[11] = 48 h, 10 µM, compound concentration 10 uM, replicate 1
[12] = 48 h, 10 µM, compound concentration 10 uM, replicate 2

`CCCOc1ccc2[nH]cc(C3=CCNCC3)c2n1.Cl` was tested, and the “Population Apoptotic (%)” value [1] was 32%, the “Population Fragmented Nuclei (%)” value [1] was 5% and the “Population Healthy Nuclei (%)” value [1] was 81%. The “Population Hoechst High Intensity Objects (%)” value [1] was 5%, the “Population Membrane Permeable-Phenotype (%)” value [1] was 0% and the “Population Mitochondria Different-Phenotype (%)” value [1] was 41%. For the same molecule, the “Population Mitotic Cells (%)” value [1] was 68%, the “Population Normal (%)” value [1] was 94% and the “Population Pyknosed Nuclei (%)” value [1] was 12%. For the same molecule, the “Population Tubulin-Different-Phenotype (%)” value [1] was 39%, the “Total Cell Count” value [1] was 416 and the “Population Apoptotic (%)” value [2] was 44%. For the same molecule, the “Population Fragmented Nuclei (%)” value [2] was 6%, the “Population Healthy Nuclei (%)” value [2] was 82% and the “Population Hoechst High Intensity Objects (%)” value [2] was 4%. For the same molecule, the “Population Mitochondria Different-Phenotype (%)” value [2] was 52%, the “Population Mitotic Cells (%)” value [2] was 55% and the “Population Normal (%)” value [2] was 95%. The “Population Pyknosed Nuclei (%)” value [2] was 10%, the “Population Tubulin-Different-Phenotype (%)” value [2] was 21% and the “Total Cell Count” value [2] was 344. The “Population Apoptotic (%)” value [3] was 43%, the “Population Fragmented Nuclei (%)” value [3] was 5% and the “Population Healthy Nuclei (%)” value [3] was 78%. For the same molecule, the “Population Hoechst High Intensity Objects (%)” value [3] was 10%, the “Population Membrane Permeable-Phenotype (%)” value [3] was 0% and the “Population Mitochondria Different-Phenotype (%)” value [3] was 58%. The “Population Mitotic Cells (%)” value [3] was 56%, the “Population Normal (%)” value [3] was 89% and the “Population Pyknosed Nuclei (%)” value [3] was 15%. The “Population Tubulin-Different-Phenotype (%)” value [3] was 41%, the “Total Cell Count” value [3] was 446 and the “Population Apoptotic (%)” value [4] was 55%. For the same molecule, the “Population Fragmented Nuclei (%)” value [4] was 6%, the “Population Healthy Nuclei (%)” value [4] was 82% and the “Population Hoechst High Intensity Objects (%)” value [4] was 4%. The “Population Mitochondria Different-Phenotype (%)” value [4] was 76%, the “Population Mitotic Cells (%)” value [4] was 44% and the “Population Normal (%)” value [4] was 95%. For the same molecule, the “Population Pyknosed Nuclei (%)” value [4] was 11%, the “Total Cell Count” value [4] was 387 and the “Population Apoptotic (%)” value [5] was 28%. The “Population Fragmented Nuclei (%)” value [5] was 10%, the “Population Healthy Nuclei (%)” value [5] was 76% and the “Population Hoechst High Intensity Objects (%)” value [5] was 3%. The “Population Membrane Permeable-Phenotype (%)” value [5] was 0%, the “Population Mitochondria Different-Phenotype (%)” value [5] was 26% and the “Population Mitotic Cells (%)” value [5] was 71%. For the same molecule, the “Population Normal (%)” value [5] was 96%, the “Population Pyknosed Nuclei (%)” value [5] was 12% and the “Population Tubulin-Different-Phenotype (%)” value [5] was 24%. For the same molecule, the “Total Cell Count” value [5] was 558, the “Population Apoptotic (%)” value [6] was 35% and the “Population Fragmented Nuclei (%)” value [6] was 9%. The “Population Healthy Nuclei (%)” value [6] was 80%, the “Population Hoechst High Intensity Objects (%)” value [6] was 2% and the “Population Membrane Permeable-Phenotype (%)” value [6] was 1%. For the same molecule, the “Population Mitochondria Different-Phenotype (%)” value [6] was 29%, the “Population Mitotic Cells (%)” value [6] was 64% and the “Population Normal (%)” value [6] was 97%. For the same molecule, the “Population Pyknosed Nuclei (%)” value [6] was 9%, the “Population Tubulin-Different-Phenotype (%)” value [6] was 14% and the “Total Cell Count” value [6] was 425. The “Population Apoptotic (%)” value [7] was 39%, the “Population Fragmented Nuclei (%)” value [7] was 12% and the “Population Healthy Nuclei (%)” value [7] was 74%. For the same molecule, the “Population Hoechst High Intensity Objects (%)” value [7] was 7%, the “Population Membrane Permeable-Phenotype (%)” value [7] was 0% and the “Population Mitochondria Different-Phenotype (%)” value [7] was 50%. For the same molecule, the “Population Mitotic Cells (%)” value [7] was 60%, the “Population Normal (%)” value [7] was 92% and the “Population Pyknosed Nuclei (%)” value [7] was 12%. The “Population Tubulin-Different-Phenotype (%)” value [7] was 38%, the “Total Cell Count” value [7] was 583 and the “Population Apoptotic (%)” value [8] was 51%. For the same molecule, the “Population Fragmented Nuclei (%)” value [8] was 6%, the “Population Healthy Nuclei (%)” value [8] was 81% and the “Population Hoechst High Intensity Objects (%)” value [8] was 3%. The “Population Mitochondria Different-Phenotype (%)” value [8] was 63%, the “Population Mitotic Cells (%)” value [8] was 48% and the “Population Normal (%)” value [8] was 96%. The “Population Pyknosed Nuclei (%)” value [8] was 11%, the “Population Tubulin-Different-Phenotype (%)” value [8] was 34% and the “Total Cell Count” value [8] was 502. The “Population Apoptotic (%)” value [9] was 17%, the “Population Fragmented Nuclei (%)” value [9] was 13% and the “Population Healthy Nuclei (%)” value [9] was 79%. For the same molecule, the “Population Hoechst High Intensity Objects (%)” value [9] was 2%, the “Population Membrane Permeable-Phenotype (%)” value [9] was 0% and the “Population Mitochondria Different-Phenotype (%)” value [9] was 15%. For the same molecule, the “Population Mitotic Cells (%)” value [9] was 82%, the “Population Normal (%)” value [9] was 97% and the “Population Pyknosed Nuclei (%)” value [9] was 6%. The “Population Tubulin-Different-Phenotype (%)” value [9] was 12%, the “Total Cell Count” value [9] was 872 and the “Population Apoptotic (%)” value [10] was 38%. For the same molecule, the “Population Fragmented Nuclei (%)” value [10] was 9%, the “Population Healthy Nuclei (%)” value [10] was 82% and the “Population Hoechst High Intensity Objects (%)” value [10] was 1%. For the same molecule, the “Population Membrane Permeable-Phenotype (%)” value [10] was 1%, the “Population Mitochondria Different-Phenotype (%)” value [10] was 20% and the “Population Mitotic Cells (%)” value [10] was 61%. The “Population Normal (%)” value [10] was 98%, the “Population Pyknosed Nuclei (%)” value [10] was 7% and the “Population Tubulin-Different-Phenotype (%)” value [10] was 9%. For the same molecule, the “Total Cell Count” value [10] was 657, the “Population Apoptotic (%)” value [11] was 35% and the “Population Fragmented Nuclei (%)” value [11] was 14%. The “Population Healthy Nuclei (%)” value [11] was 76%, the “Population Hoechst High Intensity Objects (%)” value [11] was 6% and the “Population Membrane Permeable-Phenotype (%)” value [11] was 0%. For the same molecule, the “Population Mitochondria Different-Phenotype (%)” value [11] was 41%, the “Population Mitotic Cells (%)” value [11] was 64% and the “Population Normal (%)” value [11] was 93%. The “Population Pyknosed Nuclei (%)” value [11] was 8%, the “Population Tubulin-Different-Phenotype (%)” value [11] was 23% and the “Total Cell Count” value [11] was 776. For the same molecule, the “Population Apoptotic (%)” value [12] was 26%, the “Population Fragmented Nuclei (%)” value [12] was 13% and the “Population Healthy Nuclei (%)” value [12] was 80%. For the same molecule, the “Population Hoechst High Intensity Objects (%)” value [12] was 5%, the “Population Mitochondria Different-Phenotype (%)” value [12] was 37% and the “Population Mitotic Cells (%)” value [12] was 73%. The “Population Normal (%)” value [12] was 94%, the “Population Pyknosed Nuclei (%)” value [12] was 6% and the “Population Tubulin-Different-Phenotype (%)” value [12] was 20%. The “Total Cell Count” value [12] was 733.
